For assay [1], the target named is DNA topoisomerase 2-alpha (Homo sapiens) (UniProt P11388). In words: Inhibition of human DNA topoisomerase-2a-mediated relaxation of supercoiled DNA pBR322 at 100 uM after 4 hrs using ethidium bromide staining by agarose gel electrophoresis analysis. In short, it runs like this: (§1)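 Supercoiled pBR322 (200 ng) incubated with human topo IIα (1 unit) ± compound for 30 min at 30 °C. Buffer: 10 mM Tris-HCl pH 7.9, 50 mM NaCl, 50 mM KCl, 5 mM MgCl2, 1 mM EDTA, 1 mM ATP, BSA. Stopped with EDTA. 1% agarose gel run at 25 V for 4 h in TAE, ethidium bromide stain, supercoiled DNA quantified by UV imaging.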
Chain of DNA topoisomerase 2-alpha (Homo sapiens) (P11388 whole entry): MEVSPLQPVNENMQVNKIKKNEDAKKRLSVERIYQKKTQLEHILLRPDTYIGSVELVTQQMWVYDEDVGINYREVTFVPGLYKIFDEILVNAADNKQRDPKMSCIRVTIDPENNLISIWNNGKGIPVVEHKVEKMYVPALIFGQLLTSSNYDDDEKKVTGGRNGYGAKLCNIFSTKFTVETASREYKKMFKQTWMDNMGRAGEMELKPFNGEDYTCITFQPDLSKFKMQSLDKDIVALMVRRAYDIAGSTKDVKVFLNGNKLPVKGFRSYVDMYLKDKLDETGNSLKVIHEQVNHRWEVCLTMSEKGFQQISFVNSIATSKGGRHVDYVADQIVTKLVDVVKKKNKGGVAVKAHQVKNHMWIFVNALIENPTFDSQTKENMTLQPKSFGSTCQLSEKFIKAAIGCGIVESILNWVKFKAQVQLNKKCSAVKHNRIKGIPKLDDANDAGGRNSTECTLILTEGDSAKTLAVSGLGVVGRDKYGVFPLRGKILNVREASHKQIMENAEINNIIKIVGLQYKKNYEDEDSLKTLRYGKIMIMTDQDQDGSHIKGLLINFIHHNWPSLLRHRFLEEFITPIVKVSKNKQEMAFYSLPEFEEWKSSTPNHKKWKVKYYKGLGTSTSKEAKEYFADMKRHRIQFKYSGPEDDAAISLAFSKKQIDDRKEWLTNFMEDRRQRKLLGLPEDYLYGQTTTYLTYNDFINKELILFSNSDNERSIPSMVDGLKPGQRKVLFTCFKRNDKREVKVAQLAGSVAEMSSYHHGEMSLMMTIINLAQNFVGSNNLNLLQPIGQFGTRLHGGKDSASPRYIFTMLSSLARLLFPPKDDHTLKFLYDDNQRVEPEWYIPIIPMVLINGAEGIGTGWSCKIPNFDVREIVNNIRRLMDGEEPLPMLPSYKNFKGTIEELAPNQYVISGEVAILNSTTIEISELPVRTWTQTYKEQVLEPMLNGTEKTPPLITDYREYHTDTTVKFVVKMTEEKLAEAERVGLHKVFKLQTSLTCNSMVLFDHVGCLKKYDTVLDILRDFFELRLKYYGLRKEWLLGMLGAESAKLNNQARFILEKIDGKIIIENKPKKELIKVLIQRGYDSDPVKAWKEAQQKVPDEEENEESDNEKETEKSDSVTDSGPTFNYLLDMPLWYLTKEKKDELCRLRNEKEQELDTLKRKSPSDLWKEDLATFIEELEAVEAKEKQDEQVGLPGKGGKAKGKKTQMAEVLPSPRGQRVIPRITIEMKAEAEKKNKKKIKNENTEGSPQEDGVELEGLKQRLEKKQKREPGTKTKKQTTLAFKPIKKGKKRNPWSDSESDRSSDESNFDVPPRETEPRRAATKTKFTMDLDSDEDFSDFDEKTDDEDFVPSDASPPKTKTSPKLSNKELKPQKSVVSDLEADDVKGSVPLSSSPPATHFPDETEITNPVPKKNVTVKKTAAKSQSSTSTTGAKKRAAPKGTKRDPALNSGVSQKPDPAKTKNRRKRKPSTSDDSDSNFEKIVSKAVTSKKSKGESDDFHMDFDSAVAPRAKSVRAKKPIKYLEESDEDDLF

The test system of assay [2] is HeLa. Description: Cell cycle arrest in human HeLa cells assessed as accumulation at G2/M phase phase after 24 hrs using […] by flow cytometry analysis relative to control. The assay is classed as functional, cell-based. In short, it runs like this:
(§2)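 HeLa cells exposed to graded compound concentrations for 24 h, harvested by centrifugation, PBS-washed twice, fixed overnight on ice in 70% ethanol. Stained with 10 μg/mL propidium iodide plus 0.5 mg/mL RNase and 0.1% Triton X-100 in PBS, 30 min at 37 °C in the dark. Flow cytometry gates: sub-G0/G1, G0/G1, S, G2/M.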

Assay [3] has as its target T1, DNA topoisomerase 1 (Homo sapiens) (UniProt P11387).
T1 sequence (whole entry): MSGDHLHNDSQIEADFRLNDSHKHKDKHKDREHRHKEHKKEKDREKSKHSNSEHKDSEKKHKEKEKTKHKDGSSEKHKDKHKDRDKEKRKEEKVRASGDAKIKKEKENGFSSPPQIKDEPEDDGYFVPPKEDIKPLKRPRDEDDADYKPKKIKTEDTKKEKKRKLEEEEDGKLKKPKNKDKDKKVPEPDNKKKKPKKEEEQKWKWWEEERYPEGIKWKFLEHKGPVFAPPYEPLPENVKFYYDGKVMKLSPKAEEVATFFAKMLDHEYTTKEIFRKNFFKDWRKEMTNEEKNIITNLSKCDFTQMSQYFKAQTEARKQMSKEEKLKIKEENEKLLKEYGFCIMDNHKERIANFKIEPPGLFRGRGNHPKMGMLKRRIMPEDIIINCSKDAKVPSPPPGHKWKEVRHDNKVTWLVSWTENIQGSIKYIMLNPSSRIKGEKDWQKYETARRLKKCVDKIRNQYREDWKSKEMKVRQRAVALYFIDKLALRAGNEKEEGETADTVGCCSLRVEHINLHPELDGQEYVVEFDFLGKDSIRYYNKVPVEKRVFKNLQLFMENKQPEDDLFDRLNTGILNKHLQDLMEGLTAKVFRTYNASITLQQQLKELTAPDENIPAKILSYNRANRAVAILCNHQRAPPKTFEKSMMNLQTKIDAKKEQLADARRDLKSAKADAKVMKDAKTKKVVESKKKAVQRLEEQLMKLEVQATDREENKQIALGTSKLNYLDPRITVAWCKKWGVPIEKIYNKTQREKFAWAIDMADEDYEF
Description: Inhibition of recombinant human DNA topoisomerase-1-mediated relaxation of supercoiled DNA pBR322 at 100 uM after 7 hrs using ethidium bromide staining by agarose gel electrophoresis analysis. In short, it runs like this:
(§3)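 pBR322 (100 ng) incubated with recombinant human topo I (0.4 units) ± compound for 30 min at 37 °C. Buffer: 10 mM Tris-HCl pH 7.9, 150 mM NaCl, 0.1% BSA, 1 mM spermidine, 5% glycerol. Quenched with sarcosyl stop solution. 1% agarose gel run at 15 V for 7 h in TAE, ethidium bromide stain, supercoiled DNA quantified under UV.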

Assay [4] has as its system HeLa. Description: Cell cycle arrest in human HeLa cells assessed as accumulation at sub-G0/G1 phase after 24 hrs using […] by flow cytometry analysis relative to control. It counts as functional, cell-based. In short, it runs like this: as §2
For assay [5], the target named is DNA topoisomerase 2-alpha (Homo sapiens) (UniProt P11388). Description: Inhibition of human DNA topoisomerase-2a-mediated relaxation of supercoiled DNA pBR322 at 20 uM after 4 hrs using ethidium bromide staining by agarose gel electrophoresis analysis. In short, it runs like this:
as §1

In assay [6] the target is T1, DNA topoisomerase 1 (Homo sapiens). Description: Inhibition of recombinant human DNA topoisomerase-1-mediated relaxation of supercoiled DNA pBR322 at 20 uM after 7 hrs using ethidium bromide staining by agarose gel electrophoresis analysis. The essentials: as §3
Assay [7] deals with HeLa. In words: Cell cycle arrest in human HeLa cells assessed as accumulation at G0/G1 phase phase at 5 uM after 24 hrs using ethidium bromide staining by flow cytometry analysis relative to control. It counts as functional. As to conditions: in the assay text read “propidium iodide staining” for “ethidium bromide staining”. The essentials:
as §2

Assay [8] in a line: Cytotoxicity against human HCT15 cells after 2 days. It counts as functional, cell-based, HCT-15. Particulars: Homo sapiens, HCT-15, 48 h. The essentials:
(§4)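 Cells seeded at 2-4 × 10^4 per well in medium with 10% FBS and incubated overnight at 37 °C, 5% CO2. Graded compound concentrations added on day 2. CCK-8 reagent added on day 4 for a further 4 h, absorbance read at 450 nm. IC50 from a four-parameter logistic fit; mean ± S.D. of three experiments run in triplicate.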

The subject of assay [9] is HeLa. In words: Cell cycle arrest in human HeLa cells assessed as accumulation at G2/M phase phase at 10 uM after 24 hrs using ethidium bromide staining by flow cytometry analysis relative to control. The assay is classed as functional. As to conditions: in the assay text read “propidium iodide staining” for “ethidium bromide staining”. The essentials:
as §2

For assay [10], the system named is HeLa. Description: Cell cycle arrest in human HeLa cells assessed as accumulation at G0/G1 phase phase at 25 uM after 24 hrs using […] by flow cytometry analysis relative to control. The assay is classed as functional. The essentials:
as §2

For assay [11], the system named is HeLa. Description: Cell cycle arrest in human HeLa cells assessed as accumulation at G2/M phase phase at 25 uM after 24 hrs using […] by flow cytometry analysis relative to control. It counts as functional. In short, it runs like this:
as §2

The subject of assay [12] is HeLa. Description: Cell cycle arrest in human HeLa cells assessed as accumulation at sub-G0/G1 phase at 25 uM after 24 hrs using […] by flow cytometry analysis relative to control. The assay is classed as functional. In short, it runs like this: as §2
Assay [13] concerns HeLa. In words: Cell cycle arrest in human HeLa cells assessed as accumulation at sub-G0/G1 phase at 10 uM after 24 hrs using ethidium bromide staining by flow cytometry analysis relative to control. The assay is classed as functional. Particulars: in the assay text read “propidium iodide staining” for “ethidium bromide staining”. The essentials: as §2
Assay [14] relates to HeLa. Description: Cell cycle arrest in human HeLa cells assessed as accumulation at S phase phase at 25 uM after 24 hrs using […] by flow cytometry analysis relative to control. The assay is classed as functional. The essentials: as §2
Assay [15] deals with HeLa. In words: Cell cycle arrest in human HeLa cells assessed as accumulation at sub-G0/G1 phase at 50 uM after 24 hrs using […] by flow cytometry analysis relative to control. The assay is classed as functional. In short, it runs like this: as §2
Assay [16] has as its system HeLa. In words: Cell cycle arrest in human HeLa cells assessed as accumulation at S phase phase at 50 uM after 24 hrs using […] by flow cytometry analysis relative to control. It counts as functional. The essentials:
as §2

Assay [17] has as its system HeLa. Description: Cell cycle arrest in human HeLa cells assessed as accumulation at S phase phase at 5 uM after 24 hrs using ethidium bromide staining by flow cytometry analysis relative to control. It counts as functional. As to conditions: in the assay text read “propidium iodide staining” for “ethidium bromide staining”. In short, it runs like this:
as §2

The subject of assay [18] is HeLa. Description: Cell cycle arrest in human HeLa cells assessed as accumulation at G0/G1 phase phase at 50 uM after 24 hrs using […] by flow cytometry analysis relative to control. The assay is classed as functional. In short, it runs like this:
as §2

Assay [19] has as its system HeLa. Description: Cell cycle arrest in human HeLa cells assessed as accumulation at G2/M phase phase at 50 uM after 24 hrs using […] by flow cytometry analysis relative to control. The assay is classed as functional. The essentials: as §2
Assay [20] can be described thus: Cytotoxicity against human MCF10A cells after 2 days. Particulars: Homo sapiens, MCF-10A, 48 h. The assay is classed as cell-based, MCF-10A. The essentials: as §4
The test system of assay [21] is HeLa. In words: Cell cycle arrest in human HeLa cells assessed as accumulation at G0/G1 phase phase at 10 uM after 24 hrs using ethidium bromide staining by flow cytometry analysis relative to control. It counts as functional. As to conditions: in the assay text read “propidium iodide staining” for “ethidium bromide staining”. In short, it runs like this: as §2

Assay [22] concerns T47D. Description: Cytotoxicity against human T47D cells after 2 days. The assay is classed as functional, cell-based. Particulars: Homo sapiens, T47D, 48 h. The essentials: as §4
For assay [23], the system named is HeLa. Description: Cell cycle arrest in human HeLa cells assessed as accumulation at S phase phase at 10 uM after 24 hrs using ethidium bromide staining by flow cytometry analysis relative to control. It counts as functional. Particulars: in the assay text read “propidium iodide staining” for “ethidium bromide staining”. The essentials:
as §2

For assay [24], the system named is HeLa. In words: Cell cycle arrest in human HeLa cells assessed as accumulation at G2/M phase phase at 5 uM after 24 hrs using ethidium bromide staining by flow cytometry analysis relative to control. The assay is classed as functional. As to conditions: in the assay text read “propidium iodide staining” for “ethidium bromide staining”. The essentials: as §2
The test system of assay [25] is DU-145. In words: Cytotoxicity against human DU145 cells after 2 days. It counts as functional, cell-based. Particulars: Homo sapiens, DU-145, 48 h. The essentials: as §4

In ChEMBL document CHEMBL3286131, “Design, synthesis and systematic evaluation of cytotoxic 3-heteroarylisoquinolinamines as topoisomerases inhibitors” (Eur J Med Chem, 2014) one finds inhibition, Activity and IC50 data, which are given here for nine compounds.

Structures are written as SMILES. Several values for one entry are separate records, joined by “and”; a condition that tells them apart may be missing. Identical values can stand only once.

For `Nc1nc(-c2cccs2)cc2ccccc12`, the inhibition in assay [1] was 14.6% and 22.5%; in assay [3] it was 0%; in assay [5], 0%. The Activity entry in assay [2] and in assay [4] was “Dose-dependent effect” throughout.
Regarding `Cc1ccc2c(N3CCOCC3)nc(-c3cccs3)cc2c1`, the inhibition stood at 0% in assay [3] and 1.7% in [5].
On the same counts, the results for `c1csc(-c2cc3ccccc3c(N3CCOCC3)n2)c1` are 0% and 0%.
Turning to `c1csc(-c2cc3ccccc3c(N3CCCCC3)n2)c1`, the inhibition in [1] is 42.9% and 48.1%; in [3], 0%; in assay [5], 0.5% and 1.8%.
For the compound `Cc1ccc2c(N3CCCCC3)nc(-c3cccs3)cc2c1`, the results for the inhibition in [5] and in [6] were 1.1% and 0%, respectively.
In the case of `Cc1ccc2c(N3CCNCC3)nc(-c3cccs3)cc2c1`, the inhibition was 59% and 59.6% in [3]; 0% in assay [5]; 0% in [6].
`c1csc(-c2cc3ccccc3c(N3CCNCC3)n2)c1`: the inhibition in [5] was 0%; in assay [6] it was 0.6% and 4.8%.
As for `Cc1ccc2cc(-c3cccs3)nc(N3CCNCC3)c2c1`, the Activity came out at 65.59% in assay [7]; 14.5% in [9]; 49.19% in assay [10]; 18.81% in assay [11]; 26.67% in assay [12]; 5.76% in assay [13]. The Activity in assay [14] came to 4.72%; in [15], 90.48%; in [16] it was 1.26%; in assay [17], 11.32%; in assay [18], 6.92%; in assay [19] it was 1.35%. Besides, the Activity in assay [21] turned out to be 68.71%; in assay [23] it was 10.13%; in assay [24], 14.91%. Moreover, the IC50 in [8] was 1.29 µM; in [20], 5.54 µM; in assay [22], 1.14 µM; in [25], 4.15 µM. For the same compound, the inhibition in assay [1] turned out to be 22.1%; in assay [3], 10.7%; in [6], 0%.
`Cc1ccc2c(NCc3ccccc3)nc(-c3cccs3)cc2c1`: the IC50 in assay [8] is 8.62 µM; in [20], above 50 µM; in assay [22], 6.57 µM; in [25] it was above 50 µM. Further, the inhibition is 68.9% in assay [1], 0% in assay [3] and 1.1% in [5].
